697 NFkB inh – inhibitors of PMA/ionomycin-induced NF-kB reporter, 697 cells, primary screen, B-cell NF-kB inhibitor project, cell-based, luminescence, uHTS | 697 B-cell NF-kB luciferase reporter, 16 h | 330,000 tested, 0.33% active | AID 435022, 2010 | inhibition, % at 4 µM; in the data active = inhibition above about 35%
T cruzi repl – inhibitors of intracellular T. cruzi growth, primary screen, luminescence, NIH3T3 host cells. inhibition, % (test concentration not listed). T. cruzi beta-gal in NIH3T3, 90 h. 300,000 tested, 1.4% active. AID 1885, 2009;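 active = mean inhibition across valid replicates above about 55%, limit read from the data; inconclusive = mean below that limit but half or more replicates reach it; inactive = mean below it, under half of replicates reach it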;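 also: signal also drops with host cell toxicity which is not excluded here; 0% = plate median of DMSO wells and 100% = zero luminescence signal; higher percent means less beta-gal luminescence so fewer parasites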
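assay system = mouse NIH/3T3 fibroblasts infected with β-gal-expressing T. cruzi Tulahuen C4 | input = 5,000 NIH/3T3 host cells per well | buffer or medium = DMEM plus 2% FBS | timing = 3 h host attachment, then at least 90 h co-culture | measured by = GalScreen luminescence, 60 min | evaluation = luminescence reflecting intracellular parasite burden, expressed as percent inhibition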
HSF1 inh – HSF1 inhibitors in luciferase reporter cells, primary screen, cell-based, NIH3T3, luminescence | 300,000 tested, 0.77% active | AID 2098, 2009 | activity change, negative = inhibition, % at 7.5 µM (by protocol) | NIH3T3-HGL HSE-luciferase, MG132-induced, luminescence 8 h; stronger effect = lower value;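 active = more than half of replicate wells show activity change below -50%, luminescence cut by over half; inconclusive = some wells, but at most half, below -50%; inactive = no replicate well below -50%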;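 also: luciferase reports HSF-1 transcriptional activity via heat shock element; 0% = median of DMSO wells and -100% = zero luminescence signal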
HSF-1 act – HSF-1 activators, primary screen, NIH3T3-HGL cells, MG132 stress, luminescence, single point. NIH3T3-HGL HSF-1 luciferase reporter, 8 h; 100% = twice DMSO control signal. activation, % at 9 µM. 300,000 tested, 1.7% active;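 active = mean replicate activation of at least 50% with a set share of replicates each reaching 50%; inconclusive = only one of those two conditions met; inactive = mean below 50% and too few replicates reaching it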;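 also: 0% = median of the neutral control wells and 100% = twice that signal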
Jurkat NFkB inh – inhibitors of induced NF-kB luciferase reporter, primary screen, TCR NF-kB activation inhibitor project, cell-based, luminescence, uHTS; Jurkat, PMA/ionomycin-induced NF-kB luciferase reporter; inhibition, % at 4 µM; 330,000 tested, 0.53% active; AID 435003, 2010; in the data active = inhibition above about 50%
GPR7 antagonist – GPR7 receptor antagonists, primary screen, cell-based, fluorescence, single concentration; AID 1861, 2009; 290,000 tested, 1.1% active; GPR7-expressing cells, fluorescence antagonist assay; inhibition, % at 4.4 µM; in the data active = inhibition above about 16%, passing the limit was not always enough;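 also: cells stimulated with the agonist NPW; 0% = agonist with vehicle and 100% = vehicle without agonist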
Target sequence (P48145 whole entry, looked up): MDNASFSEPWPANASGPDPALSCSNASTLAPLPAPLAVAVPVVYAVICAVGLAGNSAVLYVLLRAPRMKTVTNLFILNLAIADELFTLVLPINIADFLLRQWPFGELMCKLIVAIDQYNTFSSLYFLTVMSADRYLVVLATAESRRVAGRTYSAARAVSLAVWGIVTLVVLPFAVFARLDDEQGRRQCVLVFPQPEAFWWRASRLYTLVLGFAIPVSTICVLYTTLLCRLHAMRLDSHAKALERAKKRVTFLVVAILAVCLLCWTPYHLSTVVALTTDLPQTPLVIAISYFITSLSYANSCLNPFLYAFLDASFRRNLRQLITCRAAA
GPR7 antag conf – GPR7 receptor antagonists, confirmation, cell-based, fluorescence, single concentration. shares compounds with GPR7 antagonist. GPR7-expressing cells, calcium fluorescence antagonist mode. inhibition, % at 4.4 µM. 2,400 tested, 52% active. AID 1952, 2009; in the data active = inhibition above about 24%;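 also: stimulated with the GPR7 agonist NPW; 0% = agonist plus vehicle and 100% = vehicle alone without agonist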
MCHR1 antagonist – MCHR1 antagonists in cells, counter-screen for GPR7 antagonist project, cell-based, fluorescence, human. MCHR1-expressing cells, fluorescence antagonist assay. 2,400 tested, 62% active. shares compounds with GPR7 antagonist. inhibition, % at 4.4 µM; in the data active = inhibition above about 22%;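 also: 0% = vehicle with agonist and 100% = vehicle without agonist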
Jurkat NFkB conf – PMA/ionomycin-induced NF-kB reporter inhibitors, Jurkat retest, confirmation, T-cell NF-kB inhibitor project, cell-based, luminescence, single concentration | shares compounds with Jurkat NFkB inh | Jurkat NF-kB luciferase, 16 h | inhibition, % at 4 µM | 2,700 tested, 27% active | AID 435020, 2010;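 active = inhibition reaching about 45% at 4 µM in either replicate, limit read from the data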;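 also: plate controls were PMA/ionomycin stimulated DMSO wells for no effect and unstimulated DMSO wells for full effect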
697 NFkB conf – PMA/ionomycin-induced NF-kB reporter inhibitors, 697 retest, confirmation, B-cell NF-kB inhibitor project, cell-based, luminescence, single concentration. shares compounds with 697 NFkB inh. 697 B-cell NF-kB luciferase, 16 h. inhibition, % at 4 µM. 2,000 tested, 35% active; in the data active = inhibition mostly above about 28%, no sharp cut-off; inactive = mostly below about 22%
Numbers without * were called inactive; i = inactive; u = inconclusive; x = not tested or not shown. Only some compounds are listed: those with a hit (about 4.8% of all), similar ones and a draw of the others.

SMILES | 697 NFkB inh | T cruzi repl | HSF1 inh | HSF-1 act | Jurkat NFkB inh | GPR7 antagonist | Jurkat NFkB conf | others
O=C(N/N=C(\CC(=O)c1cccs1)C(F)(F)F)c1ccncc1 | -271.3 | 0.4 | -0.5 | -4.2 | 7.3 | -13.3 | x | 697 NFkB conf=-6.7
COc1ccccc1C(=O)N(CCC1CCCN1C)c1nc2ccccc2s1 (stereo not given) | -315.7 | 49.6 | -71.6* | -71.1 | -216.1 | 23.8* | 38.3 | GPR7 antag conf=25.6*;MCHR1 antagonist=9.0;697 NFkB conf=-288.3
CNc1ccc2nnc(C(F)(F)C(F)(F)C(F)(F)F)n2n1 | 8.0 | -6.4 | -11.3 | 3.9 | -0.9 | -6.2 | x
CC(NC(=O)CN1C(=O)NC(C)(c2cccc3ccccc23)C1=O)c1ccccc1 (stereo not given) | 2.3 | -7.6 | 3.9 | 1.9 | 1.6 | -2.9 | x
O=[N+]([O-])c1ccc(C2=NN(CCO)C(=Nc3ccc(OC(F)(F)F)cc3)SC2)cc1 | -0.3 | 9.3 | -10.7 | -22.2 | 74.6* | 27.6* | 11.4 | GPR7 antag conf=54.2*;MCHR1 antagonist=36.9*
O=C(CN1C(=O)c2ccccc2S1(=O)=O)c1ccc2c(c1)OCCO2 | 93.3* | -8.2 | -78.4* | -81.4 | 94.4* | -14.7 | 91.7* | 697 NFkB conf=92.0*
COc1ccc(CCNC(=O)c2cc(=O)c3cc(C)ccc3o2)cc1OC | -5.5 | -16.6 | -1.1 | -4.0 | 2.4 | -14.0 | x
CC(C)(C)c1ccc(-c2nc(-c3ccncc3)no2)cc1 | -354.5 | u | -27.2 | -37.4 | -192.7 | -21.4 | -69.0 | 697 NFkB conf=-379.0
CCOC(=O)c1nsnc1NCCSC(=N)N | 22.6 | -25.9 | -7.4 | -22.3 | -1.4 | 0.3 | x
Cc1ccccc1C(=O)Nc1ccc2c(c1)CCCN2C(=O)c1cccs1 | i | 2.8 | 1.8 | -0.4 | -51.7 | 25.3* | x | GPR7 antag conf=16.0;MCHR1 antagonist=34.8*;697 NFkB conf=i
CC(C)c1ccc(NC(=O)c2ccc(Br)o2)cc1 | -262.4 | 18.3 | 19.0 | 46.8 | -172.1 | 4.5 | -118.9 | 697 NFkB conf=-294.6
COc1ccc(-c2c[n+]3c(n2-c2ccc(C)cc2)CCCCC3)cc1 | 51.0* | 60.1* | -8.9 | -7.7 | 79.3* | 25.1* | 60.9* | GPR7 antag conf=46.8*;MCHR1 antagonist=38.2*;697 NFkB conf=65.2*
Cc1c(/N=C(\[O-])Nc2ccc(Br)cc2)sn[n+]1C | -274.5 | 0.7 | -1.9 | -1.1 | -85.9 | -22.2 | x | 697 NFkB conf=-263.6
COc1ccc(-c2ccc3c(n2)sc2c(=O)[nH]c(=O)[nH]c23)cc1OC | x | x | x | x | x | -4.1 | x
O=C(COc1ccc2ccccc2c1Br)Nc1cccnc1 | -51.9 | -1.6 | 8.4 | 41.4 | -50.4 | 19.5 | x
O=C(Nc1ccc(Cl)c(S(=O)(=O)N2CCOCC2)c1)c1ccc(OCC2CCCO2)cc1 (stereo not given) | -36.0 | -27.3 | -16.5 | -2.2 | 60.0* | 40.5* | 64.2* | GPR7 antag conf=47.5*;MCHR1 antagonist=89.6*
COc1cc(SC)ccc1C(=O)Nc1nc2ccccc2[nH]1 | 92.2* | -3.4 | -92.1* | -93.5 | 98.6* | -15.8 | 97.5* | 697 NFkB conf=97.9*
CC(C)c1ccc(NC(=O)[C@H](Cc2c[nH]c3ccccc23)NC(=O)[C@@H]2Cc3ccccc3CN2)cc1 | i | 16.5 | -10.6 | -23.4 | -35.1 | 27.3* | x | GPR7 antag conf=7.1;MCHR1 antagonist=2.7;697 NFkB conf=-91.6
COc1cc(SC)ccc1C(=O)Nc1ccc2c(c1)OCCO2 | -275.6 | 14.3 | 11.4 | 16.7 | -153.8 | 2.3 | -108.5 | 697 NFkB conf=-231.3
COCCn1c(C)cc(C(=O)CSc2nc3ccccc3c(=O)n2Cc2ccco2)c1C | -275.6 | 18.0 | 11.7 | 13.6 | -159.5 | -5.1 | 5.2 | 697 NFkB conf=-102.8
COc1nc(-c2ccccc2)ccc1-c1noc(-c2cccs2)n1 | -94.5 | 11.3 | 19.0 | 49.3 | -67.6 | -11.8 | x
COc1cc(C(C(=O)NC(C)(C)C)N(C(=O)CNC(=O)c2cccs2)c2cccnc2)cc(OC)c1OC (stereo not given) | 0.1 | -3.9 | -7.8 | -3.3 | 10.7 | -5.3 | x
CCCCCCCCC[n+]1cccc2c3ccccc3ccc21 | -23.2 | 59.0* | -17.4 | -21.1 | 70.8* | 75.1* | 68.5* | GPR7 antag conf=80.2*;MCHR1 antagonist=80.4*
CCOC(=O)c1c(C)[nH]c(C(=O)OCC(=O)N(CC(C)C)C2CCS(=O)(=O)C2)c1C (stereo not given) | 8.2 | x | x | x | 1.1 | x | x
CCC(C)(C)c1ccc(OCCCC[n+]2ccc(C)cc2)c(C(C)(C)CC)c1 | 81.3* | 35.0 | 7.9 | 4.3 | 53.8* | 69.0* | 55.1* | GPR7 antag conf=74.3*;MCHR1 antagonist=83.3*;697 NFkB conf=44.4*
SMILES | 697 NFkB inh | T cruzi repl | HSF1 inh | HSF-1 act | Jurkat NFkB inh | GPR7 antagonist | Jurkat NFkB conf | others
CCOC(=O)c1cnc(SCC(=O)N2CCOCC2)nc1N | 8.1 | -9.9 | -0.4 | 6.1 | -0.2 | -10.3 | x
O=C(Nc1ccc2ccccc2c1)c1ccccc1O | -324.0 | -14.9 | 24.9 | 34.0 | -120.0 | 30.4* | x | GPR7 antag conf=39.2*;MCHR1 antagonist=52.5*;697 NFkB conf=-458.9
CCOc1ccc(-n2c(-c3ccc(OC)cc3)c[n+]3c2CCCCC3)cc1 | 56.8* | 52.6 | -15.2 | -1.5 | 73.0* | 36.4* | 58.2* | GPR7 antag conf=55.1*;MCHR1 antagonist=48.7*;697 NFkB conf=65.0*
Cc1ccc(OCCn2cc(C(=S)N3CCCC3)c3ccccc32)cc1C | i | 29.6 | 15.6 | 1.5 | -57.8 | 27.3* | x | GPR7 antag conf=29.1*;MCHR1 antagonist=67.7*;697 NFkB conf=7.2
Cc1nc(C)c(-c2csc(Nc3ccccn3)n2)s1 | -381.0 | -13.7 | 23.6 | 43.0 | -131.0 | -7.9 | x | 697 NFkB conf=-358.6
NC(=O)CSc1nc(C2CC2)nc2sc3c(c12)CCCC3 | -224.7 | -5.8 | x | x | -189.3 | -3.5 | -70.5
CCCCN(C)C(=O)c1cc2cc3ccc(OC)cc3nc2s1 | -275.4 | -4.4 | 5.7 | 33.8 | -185.1 | 0.9 | -132.4 | 697 NFkB conf=-265.9
COc1ccccc1C(=O)Nc1nc2ccccc2[nH]1 | 68.7* | 11.0 | -83.0* | -85.7 | 90.7* | -3.9 | 92.8* | 697 NFkB conf=66.8*
O=[N+]([O-])c1cc(-c2cnc3ccccc3n2)ccc1Oc1ccc(Cl)cc1 | -5.4 | 0.1 | 10.1 | 37.8 | -8.8 | 9.4 | x
CC1(C)CCc2cc(-c3ccnc(=S)[nH]3)ccc2O1 | -265.6 | 5.7 | -42.5 | -42.9 | -158.1 | 8.8 | -15.8 | 697 NFkB conf=-174.9

Screens: PubChem, several laboratories
